{
  "source": "ChEMBL document CHEMBL1649070",
  "about": "“Virtual screening identification of nonfolate compounds, including a CNS drug, as antiparasitic agents inhibiting pteridine reductase” (J Med Chem, 2011)",
  "key": {"[1]": {"biological_target": "T1, Dihydrofolate reductase (Homo sapiens) (UniProt P00374)", "T1 sequence (whole entry)": "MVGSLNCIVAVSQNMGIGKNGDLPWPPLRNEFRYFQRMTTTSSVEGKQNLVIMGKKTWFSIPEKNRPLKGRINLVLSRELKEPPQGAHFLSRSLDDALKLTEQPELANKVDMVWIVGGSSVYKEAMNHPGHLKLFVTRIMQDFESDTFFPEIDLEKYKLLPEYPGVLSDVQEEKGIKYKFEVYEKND", "experiment": "Inhibition of human DHFR at 25 uM", "how_it_was_run": "(§1)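 NADPH oxidation followed at 340 nm. Compounds in DMSO, screened at a single concentration between 25 μM and 1 mM. Measurements run in triplicate.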"}, "[2]": {"biological_target": "Bifunctional dihydrofolate reductase-thymidylate synthase (Leishmania major) (UniProt P07382)", "sequence (P07382 whole entry, looked up)": "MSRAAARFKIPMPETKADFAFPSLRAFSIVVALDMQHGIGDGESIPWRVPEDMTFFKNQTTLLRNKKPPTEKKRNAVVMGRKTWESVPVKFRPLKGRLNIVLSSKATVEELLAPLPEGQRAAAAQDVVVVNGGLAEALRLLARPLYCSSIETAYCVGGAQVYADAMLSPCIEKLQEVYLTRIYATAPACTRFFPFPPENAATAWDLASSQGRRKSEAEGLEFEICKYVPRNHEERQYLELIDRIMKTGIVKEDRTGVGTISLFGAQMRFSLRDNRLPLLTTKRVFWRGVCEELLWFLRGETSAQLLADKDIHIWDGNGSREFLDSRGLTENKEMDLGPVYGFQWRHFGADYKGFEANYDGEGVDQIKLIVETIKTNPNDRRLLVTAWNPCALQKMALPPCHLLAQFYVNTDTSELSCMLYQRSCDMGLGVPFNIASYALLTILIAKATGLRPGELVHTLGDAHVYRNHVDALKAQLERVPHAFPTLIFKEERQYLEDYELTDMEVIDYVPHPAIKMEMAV", "experiment": "Inhibition of Leishmania major DHFR at 25 uM", "how_it_was_run": "as §1"}, "Leishmania mexicana [3]": {"test_system": "Leishmania mexicana", "experiment": "Antileishmanial activity against Leishmania mexicana MHOM/BZ/84/BEL46 assessed as growth at 50 ug/ml by Alamar blue assay in presence of pyrimethamine; 5-(4-chlorophenyl)-6-ethylpyrimidine-2,4-diamine DHFR inhibitor; values are per cent of control"}, "Leishmania major [4]": {"test_system": "Leishmania major", "experiment": "Antileishmanial activity against Leishmania major MHOM/SU/73/5-ASKH assessed as growth at 50 ug/ml by Alamar blue assay", "format": "functional", "how_it_was_run": "(§2)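 Promastigotes grown in SDM-79, pH 7.3, with 15% heat-inactivated FCS at 28 C in 5% CO2, then seeded at 1 × 10^6 parasites/mL. Each compound tested alone at 50 μg/mL in duplicate as a control for the combination experiments; DMSO below 1% final. After 72 h at 28 C, Alamar Blue added for 4 h; fluorescence read at ex 530 / em 590 nm. Growth expressed as percentage of untreated cultures.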"}, "Leishmania mexicana [5]": {"test_system": "Leishmania mexicana", "experiment": "Antileishmanial activity against Leishmania mexicana MHOM/BZ/84/BEL46 assessed as growth by Alamar blue assay", "format": "functional", "details": "read-out: ED50 (the source's name)", "how_it_was_run": "(§3)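 Promastigotes cultured in SDM-79, pH 7.3, with 15% heat-inactivated FCS at 28 C under 5% CO2, then seeded at 1 × 10^6 parasites/mL. DMSO dilutions in medium tested from 100 μg/mL downward, DMSO <1% final. After 72 h at 28 C, Alamar Blue added for 4 h; fluorescence at ex 530 / em 590 nm. Untreated cultures set as 100%. ED50 by linear interpolation; three independent experiments, each in duplicate.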"}, "[6]": {"biological_target": "Bifunctional dihydrofolate reductase-thymidylate synthase (Leishmania major) (UniProt P07382)", "experiment": "Inhibition of Leishmania major DHFR at 1 mM", "how_it_was_run": "as §1"}, "[7]": {"experiment": "Cytotoxicity against human MRC5 cells after 72 hrs by Alamar blue assay", "format": "cell-based", "details": "read-out: ED50"}, "Leishmania mexicana [8]": {"test_system": "Leishmania mexicana", "experiment": "Antileishmanial activity against Leishmania mexicana MHOM/BZ/84/BEL46 assessed as growth at 50 ug/ml by Alamar blue assay", "format": "functional", "how_it_was_run": "as §2"}, "Leishmania major [9]": {"test_system": "Leishmania major", "experiment": "Antileishmanial activity against Leishmania major MHOM/SU/73/5-ASKH assessed as growth at 50 ug/ml by Alamar blue assay in presence of pyrimethamine; 5-(4-chlorophenyl)-6-ethylpyrimidine-2,4-diamine DHFR inhibitor; values are per cent of control"}, "[10]": {"biological_target": "Bifunctional dihydrofolate reductase-thymidylate synthase (Leishmania major) (UniProt P07382)", "experiment": "Inhibition of Leishmania major DHFR at 50 uM", "how_it_was_run": "as §1"}, "[11]": {"biological_target": "T2, Pteridine reductase 1 (Leishmania major) (UniProt Q01782)", "T2 sequence (whole entry)": "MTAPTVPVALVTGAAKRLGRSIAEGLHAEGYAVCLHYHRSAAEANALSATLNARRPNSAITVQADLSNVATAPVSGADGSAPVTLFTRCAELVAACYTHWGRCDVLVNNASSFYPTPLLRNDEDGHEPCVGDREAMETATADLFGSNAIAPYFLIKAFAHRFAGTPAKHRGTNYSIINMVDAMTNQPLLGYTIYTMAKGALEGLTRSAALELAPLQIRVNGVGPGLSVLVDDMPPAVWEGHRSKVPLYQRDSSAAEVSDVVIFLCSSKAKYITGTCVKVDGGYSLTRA", "experiment": "Inhibition of Leishmania major PTR1 at 5 uM", "how_it_was_run": "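Compounds dissolved in DMSO and screened at a single 5 μM concentration; DMSO kept below 1%. Measurements run in triplicate.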"}, "Leishmania major [12]": {"test_system": "Leishmania major", "experiment": "Antileishmanial activity against Leishmania major MHOM/SU/73/5-ASKH assessed as growth by Alamar blue assay", "format": "functional", "details": "read-out: ED50 (the source's name)", "how_it_was_run": "as §3"}, "[13]": {"experiment": "Cytotoxicity against human MRC5 cells at 100 ug/ml after 72 hrs by Alamar blue assay", "format": "cell-based", "details": "at 100 µg/mL, read-out: INH"}, "[14]": {"biological_target": "T1, Dihydrofolate reductase (Homo sapiens)", "experiment": "Inhibition of human DHFR at 50 uM", "how_it_was_run": "as §1"}, "[15]": {"experiment": "Lipophilicity, log D of the compound in octanol buffer at pH 7.4", "format": "physicochemical"}, "[16]": {"experiment": "Solubility of the compound at pH 7.4", "format": "physicochemical", "details": "buffer"}},
  "note": "Activity calls are given as the source filed them. The rule behind the calls is not given here.",
  "data": [
    {"smiles": "Nc1nc2ccc([N+](=O)[O-])cc2s1", "values": [
      {"measurement": "inhibition", "setting": "[1]", "value": "inactive"},
      {"measurement": "inhibition", "setting": "[2]", "value": "inactive"}
    ]},
    {"smiles": "Nc1nc2ccc(OC(F)(F)F)cc2s1", "note": "[RILUZOLE]", "values": [
      {"measurement": "growth, % of control at 50 µg/mL", "setting": "Leishmania mexicana [3]", "value": 15.1, "unit": "%"},
      {"measurement": "growth, % of control at 50 µg/mL", "setting": "Leishmania major [4]", "value": 102, "unit": "%"},
      {"measurement": "EC50", "setting": "Leishmania mexicana [5]", "value": 30.8, "unit": "µg/mL"},
      {"measurement": "inhibition", "setting": "[6]", "value": "inactive"},
      {"measurement": "CC50 at 72 h", "setting": "[7]", "value": 27.9, "unit": "µg/mL"},
      {"measurement": "growth, % of control at 50 µg/mL", "setting": "Leishmania mexicana [8]", "value": 21.5, "unit": "%"},
      {"measurement": "growth, % of control at 50 µg/mL", "setting": "Leishmania major [9]", "value": 22.9, "unit": "%"}
    ]},
    {"smiles": "O=C(CCCl)Nc1nnc(CCCl)s1", "values": [
      {"measurement": "growth, % of control at 50 µg/mL", "setting": "Leishmania mexicana [3]", "value": 3.5, "unit": "%"},
      {"measurement": "growth, % of control at 50 µg/mL", "setting": "Leishmania major [4]", "value": 7.1, "unit": "%"},
      {"measurement": "inhibition", "setting": "[10]", "value": "inactive"},
      {"measurement": "EC50", "setting": "Leishmania mexicana [5]", "value": 10.1, "unit": "µg/mL"},
      {"measurement": "CC50 at 72 h", "setting": "[7]", "value": 4.18, "unit": "µg/mL"},
      {"measurement": "growth, % of control at 50 µg/mL", "setting": "Leishmania mexicana [8]", "value": 4.7, "unit": "%"},
      {"measurement": "growth, % of control at 50 µg/mL", "setting": "Leishmania major [9]", "value": 4.1, "unit": "%"},
      {"measurement": "inhibition", "setting": "[11]", "value": "inactive"},
      {"measurement": "EC50", "setting": "Leishmania major [12]", "value": 22.1, "unit": "µg/mL"}
    ]},
    {"smiles": "Nc1nnc(-c2cnccc2N)s1", "values": [
      {"measurement": "growth, % of control at 50 µg/mL", "setting": "Leishmania mexicana [3]", "value": 15.6, "unit": "%"},
      {"measurement": "growth, % of control at 50 µg/mL", "setting": "Leishmania major [4]", "value": 106, "unit": "%"},
      {"measurement": "inhibition", "setting": "[10]", "value": "inactive"},
      {"measurement": "cytotoxicity at 72 h, 100 ug/ml", "setting": "[13]", "value": 10, "unit": "%"},
      {"measurement": "inhibition", "setting": "[14]", "value": "inactive"},
      {"measurement": "logD", "setting": "[15]", "value": 1.44},
      {"measurement": "growth, % of control at 50 µg/mL", "setting": "Leishmania mexicana [8]", "value": 112, "unit": "%"},
      {"measurement": "growth, % of control at 50 µg/mL", "setting": "Leishmania major [9]", "value": 38, "unit": "%"},
      {"measurement": "inhibition", "setting": "[11]", "value": "inactive"},
      {"measurement": "solubility", "setting": "[16]", "value": 1700, "unit": "µM"}
    ]}
  ]
}
